Assay [1] can be described thus: Inhibition of FAM-Bim peptide binding to human Hsp70 NBD (1 to 383) measured after 30 mins by fluorescence polarization assay. The procedure, abridged: (§1)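 Fluorescence polarization competition. Serial dilutions of compound added to protein–probe mixture in buffer containing 0.02% sodium azide, incubated 30 min, then polarization read. Control values subtracted. IC50 from the competitive inhibition curve of polarization versus compound concentration.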
On the technique in general: Polarisation of emitted light reports the rotation of a fluorescent probe.

For assay [2], the target named is Apoptosis regulator Bcl-2 (Homo sapiens, UniProt P10415). Put plainly: Inhibition of FAM-Bim peptide binding to human Bcl-2 (2 to 206) measured after 30 mins by fluorescence polarization assay. In short, it runs like this: as §1
Assay [3] is described as follows: Binding affinity to human Hsp70 NBD (1 to 383) assessed as dissociation constant measured by isothermal titration calorimetry assay. The procedure, abridged: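 ITC: binding isotherms integrated to give enthalpy change against ligand molar ratio, fitted with a one-set-of-sites model. Kd taken from the slope of the central linear part of the fractional saturation curve. Three independent experiments.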

For the next assay, the species on record is Homo sapiens. Put plainly: Inhibition of BimBH3-stimulated human HSP70 ATPase activity.
Assay [4] relates to BV-173. As to the kind of experiment: Competitive binding affinity to HSP70 in human BV-173 cell lysate by pull-down/Western blot analysis. The format is subcellular. The procedure, abridged: (§2)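 BV173 cell lysate incubated with biotin-clickable affinity probe, with or without competitor. Probe-bound proteins pulled down on streptavidin/avidin agarose after click reaction. Beads washed with 0.1% SDS and PBS, boiled 15 min in SDS loading buffer. Hsp70, Hsc70 and Mortalin detected by Western blot.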

The subject of assay [5] is BV-173. Put plainly: Induction of apoptosis in human BV-173 cells by AnnexinV-FITC/PI staining based flow cytometric analysis. The format is functional, cell-based. In short, it runs like this:
(§3)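 Cells treated with inhibitor for 48 h (DMSO stocks diluted in medium), washed in PBS with 1% bovine calf serum, stained with FITC–Annexin V (1:40) for 10 min in the dark at room temperature, and analysed by flow cytometry. EC50 is the concentration giving 50% apoptosis. Culture conditions: BV173 and KCL22 in RPMI 1640, HEK293 in DMEM, BaF3 in RPMI 1640 with 10 ng/ml mouse IL-3, all with 10% FBS at 37 °C, 5% CO2.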
For orientation: In flow cytometry, cells or beads pass a laser one at a time.

Assay [6] has as its system KCL-22. As to the kind of experiment: Induction of apoptosis in human KCL-22 cells by AnnexinV-FITC/PI staining based flow cytometric analysis. The format is functional, cell-based. The procedure, abridged:
as §3

The next assay relates to HEK293. As to the kind of experiment: Induction of apoptosis in human HEK293 cells by AnnexinV-FITC/PI staining based flow cytometric analysis. The format is cell-based. In short, it runs like this: as §3
A further assay concerns BaF3. As to the kind of experiment: Induction of apoptosis in mouse BaF3 cells by AnnexinV-FITC/PI staining based flow cytometric analysis. The format is cell-based. The procedure, abridged:
as §3

Assay [7] has as its system BV-173. Put plainly: Inhibition of Hsp70/Bim protein protein interaction in human BV-173 cells assessed as decrease in Akt phosphorylation at 3 uM by Western blot analysis. It is filed as cell-based. The procedure, abridged:
(§4)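 BV173 and KCL22 cells treated at 3 µM, with DMSO as vehicle. Lysed in RIPA with protease/phosphatase inhibitor for 30 min on ice and protein measured by BCA. 150–250 µg resolved by SDS-PAGE and blotted for AKT, pAKT, Raf-1 and pRaf-1, with β-actin loading control.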
(In general: Immunoblotting shows a protein as a band on a membrane.)

Assay [8] has as its system BV-173. As to the kind of experiment: Inhibition of Hsp70/Bim protein protein interaction in human BV-173 cells assessed as decrease in Raf-1 phosphorylation at 3 uM by Western blot analysis. The format is cell-based. The procedure, abridged:
as §4

In assay [9] the test system is KCL-22. As to the kind of experiment: Inhibition of Hsp70/Bim protein protein interaction in human KCL-22 cells assessed as decrease in Akt phosphorylation at 3 uM by Western blot analysis. It is filed as cell-based. The procedure, abridged: as §4
Assay [10] deals with KCL-22. As to the kind of experiment: Inhibition of Hsp70/Bim protein protein interaction in human KCL-22 cells assessed as decrease in Raf-1 phosphorylation at 3 uM by Western blot analysis. It is filed as cell-based. In short, it runs like this: as §4
The subject of assay [11] is BV-173. As to the kind of experiment: Inhibition of Hsp70/Bim protein protein interaction in human BV-173 cells assessed as decrease in Akt expression at 3 uM by Western blot analysis. The format is cell-based. The procedure, abridged: as §4
Assay [12] deals with BV-173. Put plainly: Inhibition of Hsp70/Bim protein protein interaction in human BV-173 cells assessed as decrease in Raf-1 expression at 3 uM by Western blot analysis. The format is cell-based. In short, it runs like this:
as §4

In assay [13] the test system is KCL-22. As to the kind of experiment: Inhibition of Hsp70/Bim protein protein interaction in human KCL-22 cells assessed as decrease in Akt expression at 3 uM by Western blot analysis. It is filed as cell-based. In short, it runs like this: as §4
Assay [14] has as its system KCL-22. Put plainly: Inhibition of Hsp70/Bim protein protein interaction in human KCL-22 cells assessed as decrease in Raf-1 expression at 3 uM by Western blot analysis. The format is cell-based. In short, it runs like this: as §4
Assay [15] concerns the target Stress-70 protein, mitochondrial (Homo sapiens) (UniProt P38646). As to the kind of experiment: Competitive binding affinity to Mortalin in human BV-173 cell lysate up to 10 uM by pull-down/Western blot analysis. It is filed as subcellular. The note with it: dose microM <=10. In short, it runs like this:
as §2

For assay [16], the target named is Heat shock cognate 71 kDa protein (Homo sapiens) (UniProt P11142). Put plainly: Competitive binding affinity to Hsc70 in human BV-173 cell lysate up to 10 uM by pull-down/Western blot analysis. It is filed as subcellular. To be noted: dose microM <=10. The procedure, abridged: as §2
For assay [17], the system named is BV-173. Put plainly: Inhibition of Hsp70/Bim protein protein interaction in human BV-173 cell lysate at 1 to 5 uM by co-IP/Western blot analysis. It is filed as subcellular. To be noted: dose 1-5 µM. In short, it runs like this:
(§5)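 BV173 cells treated at 0, 1, 3 and 5 µM. Immunoprecipitated with sepharose beads for 2 h at 4 °C. Hsp70, Bim and Bag3 probed by Western blot with β-actin as loading control.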

In assay [18] the test system is BV-173. As to the kind of experiment: Inhibition of Hsp70/Bag3 protein protein interaction in human BV-173 cell lysate at 1 to 5 uM by co-IP/Western blot analysis. It is filed as subcellular. The note with it: dose 1-5 µM. The procedure, abridged:
as §5

The test system of assay [19] is BV-173. Put plainly: Induction of apoptosis in human BV-173 cells transfected with Hsp70 shRNA at 3 uM by AnnexinV staining method. It is filed as functional, cell-based. In short, it runs like this: (§6)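 Stable clones of BV173 carrying non-silencing, Hsp70 or Bim shRNA, treated at 3 µM for 48 h. Apoptosis scored by Annexin V-FITC staining and flow cytometry. n = 3 independent samples, mean ± s.e.m.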

Assay [20] concerns BV-173. Put plainly: Induction of apoptosis in human BV-173 cells transfected with Bim shRNA at 3 uM by AnnexinV staining method. The format is functional, cell-based. In short, it runs like this: as §6
In assay [21] the test system is BV-173. Put plainly: Induction of apoptosis in human BV-173 cells transfected with Hsp70 shRNA assessed as cleaved PARP at 3 uM by Western blot analysis. It is filed as functional, cell-based. In short, it runs like this:
(§7)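 Stable non-silencing, Hsp70 or Bim shRNA BV173 clones treated at 3 µM. Lysed in RIPA with protease/phosphatase inhibitors, 150–250 µg protein resolved by SDS-PAGE, and PARP cleavage detected by immunoblot. n = 3 independent samples.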

Assay [22] concerns BV-173. As to the kind of experiment: Induction of apoptosis in human BV-173 cells transfected with Bim shRNA assessed as cleaved PARP at 3 uM by Western blot analysis. The format is functional, cell-based. In short, it runs like this: as §7

pEC50, pIC50, pKd: −log10 of the molar value. Calls of active or inactive are those of the source. The rule behind the calls is not given here. Some results are limits rather than exact numbers.

Chain of Apoptosis regulator Bcl-2 (P10415 whole entry): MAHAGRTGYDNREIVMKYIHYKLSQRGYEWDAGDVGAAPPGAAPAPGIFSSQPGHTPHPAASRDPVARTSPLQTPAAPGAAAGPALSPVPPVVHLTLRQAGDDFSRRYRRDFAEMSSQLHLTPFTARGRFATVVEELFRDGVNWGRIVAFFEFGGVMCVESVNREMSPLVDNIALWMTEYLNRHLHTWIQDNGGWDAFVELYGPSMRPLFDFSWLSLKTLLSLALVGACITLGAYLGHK
Chain of Stress-70 protein, mitochondrial (Homo sapiens) (P38646 whole entry): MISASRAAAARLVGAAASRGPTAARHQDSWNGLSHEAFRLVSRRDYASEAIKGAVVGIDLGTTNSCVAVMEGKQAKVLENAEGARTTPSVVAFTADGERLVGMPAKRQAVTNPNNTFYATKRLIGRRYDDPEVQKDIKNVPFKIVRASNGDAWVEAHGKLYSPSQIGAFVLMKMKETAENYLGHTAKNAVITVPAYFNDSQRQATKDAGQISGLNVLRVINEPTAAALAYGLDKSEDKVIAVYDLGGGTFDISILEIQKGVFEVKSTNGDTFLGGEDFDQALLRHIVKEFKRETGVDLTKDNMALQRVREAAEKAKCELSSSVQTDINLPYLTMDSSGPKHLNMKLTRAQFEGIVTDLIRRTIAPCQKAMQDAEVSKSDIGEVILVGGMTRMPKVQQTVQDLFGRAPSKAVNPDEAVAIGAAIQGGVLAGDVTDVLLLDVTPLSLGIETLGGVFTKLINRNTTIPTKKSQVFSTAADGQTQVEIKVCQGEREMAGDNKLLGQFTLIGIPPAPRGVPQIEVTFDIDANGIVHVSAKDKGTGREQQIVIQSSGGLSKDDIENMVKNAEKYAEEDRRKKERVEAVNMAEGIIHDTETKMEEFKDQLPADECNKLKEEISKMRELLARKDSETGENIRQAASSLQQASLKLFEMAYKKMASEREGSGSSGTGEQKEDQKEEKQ
Chain of Heat shock cognate 71 kDa protein (Homo sapiens) (P11142 2-646 limits assumed): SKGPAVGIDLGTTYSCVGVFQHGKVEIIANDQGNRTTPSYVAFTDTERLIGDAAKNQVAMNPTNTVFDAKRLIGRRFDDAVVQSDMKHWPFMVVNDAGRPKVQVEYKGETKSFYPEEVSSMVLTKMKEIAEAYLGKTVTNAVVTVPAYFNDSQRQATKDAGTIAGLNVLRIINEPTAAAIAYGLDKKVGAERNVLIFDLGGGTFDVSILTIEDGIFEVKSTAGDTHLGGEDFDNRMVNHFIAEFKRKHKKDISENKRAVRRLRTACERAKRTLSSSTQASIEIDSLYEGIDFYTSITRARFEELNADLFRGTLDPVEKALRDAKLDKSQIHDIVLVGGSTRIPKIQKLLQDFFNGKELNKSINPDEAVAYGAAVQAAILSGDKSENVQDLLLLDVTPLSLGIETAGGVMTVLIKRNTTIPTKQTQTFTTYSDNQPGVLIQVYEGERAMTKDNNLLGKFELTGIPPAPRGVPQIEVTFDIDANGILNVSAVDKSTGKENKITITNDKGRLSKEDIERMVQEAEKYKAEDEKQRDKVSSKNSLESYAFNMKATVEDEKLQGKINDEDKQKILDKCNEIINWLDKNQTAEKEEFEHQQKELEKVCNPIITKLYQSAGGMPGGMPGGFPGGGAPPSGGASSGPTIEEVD

Regarding `N#CC1=C(NCc2ccccc2)c2ccc(SC3CCCCC3)c3cccc(c23)C1=O`, the results for the pIC50 in assay [1] and in assay [2] were 4.98 and 5.28, respectively.
For the molecule `N#CC1=C(C#N)c2ccc(SC3CCCCC3)c3cccc(c23)C1=O`, the pIC50 in [1] was 5.77; in [2], 5.07.
On to `CCCCNC1=C(C#N)C(=O)c2cccc3c(SC4CCCCC4)ccc1c23`, for which the pIC50 in assay [1] is 4.88; in [2], 4.80.
As to `N#CC1=C(C#N)c2ccc(NC3CCCCC3)c3cccc(c23)C1=O`, the pIC50 in [1] and in [2] was under 4.70 each time.
On to `CC1(C)CCC(CN2CCN(c3ccc(C(=O)NS(=O)(=O)c4ccc(NCC5CCOCC5)c([N+](=O)[O-])c4)c(Oc4cnc5[nH]ccc5c4)c3)CC2)=C(c2ccc(Cl)cc2)C1` [VENETOCLAX], for which, in assay [1], the pIC50 was under 4.70.
Regarding `N#CC1=C(C#N)c2ccc(NCc3ccccc3)c3cccc(c23)C1=O`, the figures for the pIC50 in assay [1] and in [2] were 4.73 and 4.83, respectively.
`COc1ccc(Sc2ccc3c4c(cccc24)C(=O)C(C#N)=C3C#N)cc1`: the negative logarithm of the IC50 (pIC50) in [1] was 5.35; in assay [2], 5.21.
The matching figures for `CC(C)c1ccc(Sc2ccc3c4c(cccc24)C(=O)C(C#N)=C3C#N)cc1`: 5.36 and 5.55.
`N#CC1=C(NCC2CCCCC2)c2ccc(SC3CCCCC3)c3cccc(c23)C1=O`: the pIC50 was 5.08 in [1] and 5.32 in assay [2].
With `N#CC1=C(NCCN2CCOCC2)c2ccc(SC3CCCCC3)c3cccc(c23)C1=O`, the pIC50 in assay [1] is 6.35; in assay [2] it was 4.73. Also, the pKd in assay [3] was 6.02. Further, the inhibition entry in the assay listed under Homo sapiens, in the assay on BV-173 [7], with BV-173 [8], in the assay on KCL-22 [9], in the assay with KCL-22 [10] and in the assay with BV-173 [11] was “Active” in each case. Moreover, the inhibition entry with BV-173 [12], in the assay with KCL-22 [13], with KCL-22 [14] and in the assay on BV-173 [17] was “Active” throughout. In addition, in the assay on BV-173 [4], the Activity result was “Dose-Dependent Effect”. The pEC50 is 5.85 with BV-173 [5], 5.59 with KCL-22 [6], under 4.82 in the assay with HEK293 and under 4.82 in the assay on BaF3. Also, the outcome (in assay [15]; in assay [16]; with BV-173 [19]; in the assay on BV-173 [20]; with BV-173 [21]; in the assay on BV-173 [22]) was Active. In the assay on BV-173 [18], the inhibition entry was “inactive”.
Regarding `N#CC1=C(C#N)c2ccc(SC3CCCC3)c3cccc(c23)C1=O`, the pIC50 in assay [1] was 5.49; in [2], 5.08.
The matching figures for `N#CC1=C(C#N)c2ccc(NCCO)c3cccc(c23)C1=O`: 4.82 and under 4.70.
Take `N#CC1=C(C#N)c2ccc(Sc3ccccc3)c3cccc(c23)C1=O`: the pIC50 in [1] is 5.11; in assay [2], 5.74.
On to `N#CC1=C(C#N)c2ccc(N3CCSCC3)c3cccc(c23)C1=O`, for which the pIC50 is under 4.70 in [1] and 6.10 in [2].
In the case of `N#CC1=C(C#N)c2ccc(Sc3ccc(Br)cc3)c3cccc(c23)C1=O`, the pIC50 in assay [1] is 5.60; in [2], 6.15.
In the case of `N#CC1=C(NCCO)c2ccc(SC3CCCCC3)c3cccc(c23)C1=O`, the pIC50 is 6.09 in assay [1] and 5.02 in assay [2].
Take `N#CC1=C(NCCC(N)=O)c2ccc(SC3CCCCC3)c3cccc(c23)C1=O`: the pIC50 is 6.00 in assay [1] and 4.87 in [2].

In general, pIC50 refers to the negative decadic logarithm of the IC50, by convention in mol/L. Low readings indicate a high IC50, high ones a low IC50. As a reminder, the pKd is the Kd on a negative log10 scale, so that one unit is a factor of ten. The pEC50 is the EC50 on a negative log10 scale, so that one unit is a factor of ten. A low value points to a large EC50.

The values above are taken from ChEMBL document CHEMBL4837197, “A novel Hsp70 inhibitor specifically targeting the cancer-related Hsp70-Bim protein-protein interaction” (Eur J Med Chem, 2021).
